Measurements: ChEMBL document CHEMBL1255475, “Mutant prevention concentrations of four carbapenems against gram-negative rods” (2010)
≈ marks a conversion by molar mass, not a printed value.

Experiments:
Assay type in all cases: functional
Klebsiella pneumoniae [1] = assay: Antibacterial activity against beta-lactamase-positive ESBL-negative Klebsiella pneumoniae E472 assessed as mutant prevention concentration after overnight incubation
Method in brief: (§1)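 Overnight growth on blood trypticase soy agar (35°C, air) was resuspended in 0.9% saline and counted on drug-free Mueller-Hinton agar. […] Colonies were retested by agar dilution to confirm mutants. MPC was the lowest concentration preventing resistant-mutant growth.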

Acinetobacter baumannii [2] = assay: Antibacterial activity against Acinetobacter baumannii A849 assessed as mutant prevention concentration after overnight incubation
Escherichia coli [3] = assay: Antibacterial activity against beta-lactamase-negative Escherichia coli E346 assessed as mutant prevention concentration after overnight incubation
Acinetobacter baumannii [4] = assay: Antibacterial activity against Acinetobacter baumannii A851 assessed as mutant prevention concentration after overnight incubation
Klebsiella pneumoniae [5] = assay: Antibacterial activity against beta-lactamase-positive ESBL-negative Klebsiella pneumoniae E473 assessed as mutant prevention concentration after overnight incubation; method in brief: as §1
Klebsiella pneumoniae [6] = assay: Antibacterial activity against beta-lactamase-positive ESBL-positive Klebsiella pneumoniae E457 assessed as mutant prevention concentration after overnight incubation; method in brief: as §1
Pseudomonas aeruginosa [7] = assay: Antibacterial activity against Pseudomonas aeruginosa P323 assessed as mutant prevention concentration after overnight incubation
Escherichia coli [8] = assay: Antibacterial activity against beta-lactamase-negative Escherichia coli E424 assessed as mutant prevention concentration after overnight incubation
Escherichia coli [9] = assay: Antibacterial activity against beta-lactamase-negative Escherichia coli E348 assessed as mutant prevention concentration after overnight incubation
Klebsiella pneumoniae [10] = assay: Antibacterial activity against beta-lactamase-negative Klebsiella pneumoniae E358 assessed as mutant prevention concentration after overnight incubation
Pseudomonas aeruginosa [11] = assay: Antibacterial activity against Pseudomonas aeruginosa P320 assessed as mutant prevention concentration after overnight incubation
Escherichia coli [12] = assay: Antibacterial activity against beta-lactamase-positive ESBL-positive Escherichia coli E460 assessed as mutant prevention concentration after overnight incubation; method in brief: as §1
Escherichia coli [13] = assay: Antibacterial activity against beta-lactamase-positive ESBL-positive Escherichia coli E459 assessed as mutant prevention concentration after overnight incubation; method in brief: as §1
Escherichia coli [14] = assay: Antibacterial activity against beta-lactamase-positive ESBL-negative Escherichia coli E437 assessed as mutant prevention concentration after overnight incubation; method in brief: as §1
Acinetobacter baumannii [15] = assay: Antibacterial activity against Acinetobacter baumannii A928 assessed as mutant prevention concentration after overnight incubation
Escherichia coli [16] = assay: Antibacterial activity against beta-lactamase-positive ESBL-positive Escherichia coli E465 assessed as mutant prevention concentration after overnight incubation; method in brief: as §1
Pseudomonas aeruginosa [17] = assay: Antibacterial activity against Pseudomonas aeruginosa P319 assessed as mutant prevention concentration after overnight incubation
Escherichia coli [18] = assay: Antibacterial activity against beta-lactamase-positive ESBL-negative Escherichia coli E415 assessed as mutant prevention concentration after overnight incubation; method in brief: as §1
Pseudomonas aeruginosa [19] = assay: Antibacterial activity against Pseudomonas aeruginosa P365 assessed as mutant prevention concentration after overnight incubation
Klebsiella pneumoniae [20] = assay: Antibacterial activity against beta-lactamase-negative Klebsiella pneumoniae E417 assessed as mutant prevention concentration after overnight incubation
Klebsiella pneumoniae [21] = assay: Antibacterial activity against beta-lactamase-positive ESBL-negative Klebsiella pneumoniae E481 assessed as mutant prevention concentration after overnight incubation; method in brief: as §1
Pseudomonas aeruginosa [22] = assay: Antibacterial activity against Pseudomonas aeruginosa P363 assessed as mutant prevention concentration after overnight incubation
Acinetobacter baumannii [23] = assay: Antibacterial activity against Acinetobacter baumannii A901 assessed as mutant prevention concentration after overnight incubation
Acinetobacter baumannii [24] = assay: Antibacterial activity against Acinetobacter baumannii A911 assessed as mutant prevention concentration after overnight incubation
Pseudomonas aeruginosa [25] = assay: Antibacterial activity against Pseudomonas aeruginosa P352 assessed as mutant prevention concentration after overnight incubation
Escherichia coli [26] = assay: Antibacterial activity against beta-lactamase-positive ESBL-positive Escherichia coli E456 assessed as mutant prevention concentration after overnight incubation; method in brief: as §1
Escherichia coli [27] = assay: Antibacterial activity against beta-lactamase-negative Escherichia coli E345 assessed as mutant prevention concentration after overnight incubation
Acinetobacter baumannii [28] = assay: Antibacterial activity against Acinetobacter baumannii A891 assessed as mutant prevention concentration after overnight incubation
Klebsiella pneumoniae [29] = assay: Antibacterial activity against beta-lactamase-positive ESBL-positive Klebsiella pneumoniae E476 assessed as mutant prevention concentration after overnight incubation; method in brief: as §1
Escherichia coli [30] = assay: Antibacterial activity against beta-lactamase-negative Escherichia coli E350 […] by agar dilution method
Escherichia coli [31] = assay: Antibacterial activity against beta-lactamase-positive ESBL-positive Escherichia coli E460 incubated up to 7 days by agar dilution method; conditions: E460, 168 h
Method in brief: (§2)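 MIC by CLSI agar dilution, with quality-control strains in each run. Beta-lactamase status was set by 30 μg cefazolin Kirby-Bauer disk diffusion. ESBL status was set by cefotaxime and ceftazidime disks (30 μg) with and without clavulanic acid (10 μg).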

Klebsiella pneumoniae [32] = assay: Antibacterial activity against beta-lactamase-positive ESBL-negative Klebsiella pneumoniae E481 incubated up to 7 days by agar dilution method; conditions: E481, 168 h
Escherichia coli [33] = assay: Antibacterial activity against beta-lactamase-positive ESBL-negative Escherichia coli E412 incubated up to 7 days by agar dilution method; conditions: E412, 168 h; method in brief: as §2
Klebsiella pneumoniae [34] = assay: Antibacterial activity against beta-lactamase-positive ESBL-positive Klebsiella pneumoniae E478 incubated up to 7 days by agar dilution method; conditions: E478, 168 h
Escherichia coli [35] = assay: Antibacterial activity against beta-lactamase-positive ESBL-positive Escherichia coli E456 incubated up to 7 days by agar dilution method; conditions: E456, 168 h; method in brief: as §2
Escherichia coli [36] = assay: Antibacterial activity against beta-lactamase-negative Escherichia coli E424 […] by agar dilution method
Klebsiella pneumoniae [37] = assay: Antibacterial activity against beta-lactamase-negative Klebsiella pneumoniae E420 incubated up to 7 days by agar dilution method; conditions: E420, 168 h; method in brief: as §2
Klebsiella pneumoniae [38] = assay: Antibacterial activity against beta-lactamase-positive ESBL-negative Klebsiella pneumoniae E479 incubated up to 7 days by agar dilution method; conditions: E479, 168 h
Method in brief: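 MPC determination: overnight cultures on blood trypticase soy agar at 35°C in air were resuspended in 0.9% saline, and CFU were counted on drug-free Mueller-Hinton agar. […] Growth was retested by agar dilution to confirm mutants. MPC was the lowest concentration preventing resistant-mutant growth.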

Klebsiella pneumoniae [39] = assay: Antibacterial activity against beta-lactamase-negative Klebsiella pneumoniae E362 incubated up to 7 days by agar dilution method; conditions: E362, 168 h
Escherichia coli [40] = assay: Antibacterial activity against beta-lactamase-positive ESBL-positive Escherichia coli E465 incubated up to 7 days by agar dilution method; conditions: E465, 168 h; method in brief: as §2
Klebsiella pneumoniae [41] = assay: Antibacterial activity against beta-lactamase-negative Klebsiella pneumoniae E360 incubated up to 7 days by agar dilution method; conditions: E360, 168 h
Klebsiella pneumoniae [42] = assay: Antibacterial activity against beta-lactamase-negative Klebsiella pneumoniae E417 incubated up to 7 days by agar dilution method; conditions: E417, 168 h; method in brief: as §2
Klebsiella pneumoniae [43] = assay: Antibacterial activity against beta-lactamase-positive ESBL-negative Klebsiella pneumoniae E480 incubated up to 7 days by agar dilution method; conditions: E480, 168 h
Klebsiella pneumoniae [44] = assay: Antibacterial activity against beta-lactamase-negative Klebsiella pneumoniae E418 incubated up to 7 days by agar dilution method; conditions: E418, 168 h
Klebsiella pneumoniae [45] = assay: Antibacterial activity against beta-lactamase-positive ESBL-positive Klebsiella pneumoniae E476 incubated up to 7 days by agar dilution method; conditions: E476, 168 h

C[C@@H](O)[C@H]1C(=O)N2C(C(=O)O)=C(SCCNC=N)C[C@H]12 [IMIPENEM ANHYDROUS]
MPC (Klebsiella pneumoniae [1]): 32 µg/mL
MPC (Acinetobacter baumannii [2]): 64 µg/mL
MPC (Escherichia coli [3]): 0.5 µg/mL
MPC (Acinetobacter baumannii [4]): 8 µg/mL
MPC (Klebsiella pneumoniae [5]): 16 µg/mL
MPC (Klebsiella pneumoniae [6]): 0.5 µg/mL
MPC (Pseudomonas aeruginosa [7]): 64 µg/mL
MPC (Escherichia coli [8]): 0.5 µg/mL
MPC (Escherichia coli [9]): 0.5 µg/mL
MPC (Klebsiella pneumoniae [10]): 0.5 µg/mL
MPC (Pseudomonas aeruginosa [11]): 32 µg/mL
MPC (Escherichia coli [12]): 0.5 µg/mL
MPC (Escherichia coli [13]): 0.5 µg/mL
MPC (Escherichia coli [14]): 1 µg/mL
MPC (Acinetobacter baumannii [15]): 1 µg/mL
MPC (Escherichia coli [16]): 0.5 µg/mL
MPC (Pseudomonas aeruginosa [17]): 32 µg/mL
MPC (Escherichia coli [18]): 0.5 µg/mL
MPC (Pseudomonas aeruginosa [19]): 16 µg/mL
MPC (Klebsiella pneumoniae [20]): 0.5 µg/mL
MPC (Klebsiella pneumoniae [21]): 16 µg/mL
MPC (Pseudomonas aeruginosa [22]): 32 µg/mL
MPC (Acinetobacter baumannii [23]): 8 µg/mL
MPC (Acinetobacter baumannii [24]): 8 µg/mL
MPC (Pseudomonas aeruginosa [25]): 32 µg/mL
MPC (Escherichia coli [26]): 1 µg/mL
MPC (Escherichia coli [27]): 0.5 µg/mL
MPC (Acinetobacter baumannii [28]): 1 µg/mL
MPC (Klebsiella pneumoniae [29]): >16 µg/mL

C[C@@H](O)[C@H]1C(=O)N2C(C(=O)O)=C(S[C@@H]3CN[C@H](C(=O)N(C)C)C3)[C@H](C)[C@H]12 [MEROPENEM]
MPC (Klebsiella pneumoniae [1]): 32 µg/mL
MPC (Acinetobacter baumannii [2]): 32 µg/mL
MIC (Escherichia coli [30]): 0.03 µg/mL (≈ 0.0782 µM)
MIC (Escherichia coli [31]): 0.03 µg/mL (≈ 0.0782 µM)
MIC (Klebsiella pneumoniae [32]): 1 µg/mL (≈ 2.61 µM)
MPC (Escherichia coli [3]): 0.06 µg/mL
MPC (Acinetobacter baumannii [4]): 32 µg/mL
MPC (Klebsiella pneumoniae [5]): 16 µg/mL
MPC (Klebsiella pneumoniae [6]): 0.125 µg/mL
MPC (Pseudomonas aeruginosa [7]): 4 µg/mL
MIC (Escherichia coli [33]): 0.06 µg/mL (≈ 0.156 µM)
MPC (Escherichia coli [8]): 0.06 µg/mL
MPC (Escherichia coli [9]): 0.06 µg/mL
MPC (Klebsiella pneumoniae [10]): 0.06 µg/mL
MPC (Pseudomonas aeruginosa [11]): >8 µg/mL
MPC (Escherichia coli [12]): 0.06 µg/mL
MIC (Klebsiella pneumoniae [34]): 2 µg/mL (≈ 5.22 µM)
MPC (Escherichia coli [13]): 0.125 µg/mL
MPC (Escherichia coli [14]): 0.125 µg/mL
MPC (Acinetobacter baumannii [15]): 4 µg/mL
MPC (Escherichia coli [16]): >1 µg/mL
MIC (Escherichia coli [35]): 0.03 µg/mL (≈ 0.0782 µM)
MIC (Escherichia coli [36]): 0.03 µg/mL (≈ 0.0782 µM)
MPC (Pseudomonas aeruginosa [17]): 8 µg/mL
MIC (Klebsiella pneumoniae [37]): 0.03 µg/mL (≈ 0.0782 µM)
MIC (Klebsiella pneumoniae [38]): 8 µg/mL (≈ 20.9 µM)
MPC (Escherichia coli [18]): 0.125 µg/mL
MIC (Klebsiella pneumoniae [39]): 0.06 µg/mL (≈ 0.156 µM)
MPC (Pseudomonas aeruginosa [19]): 8 µg/mL
MPC (Klebsiella pneumoniae [20]): 0.06 µg/mL
MPC (Klebsiella pneumoniae [21]): 16 µg/mL
MPC (Pseudomonas aeruginosa [22]): >8 µg/mL
MPC (Acinetobacter baumannii [23]): 8 µg/mL
MIC (Escherichia coli [40]): 0.06 µg/mL (≈ 0.156 µM)
MIC (Klebsiella pneumoniae [41]): 0.03 µg/mL (≈ 0.0782 µM)
MIC (Klebsiella pneumoniae [42]): 0.06 µg/mL (≈ 0.156 µM)
MIC (Klebsiella pneumoniae [43]): 2 µg/mL (≈ 5.22 µM)
MPC (Acinetobacter baumannii [24]): 8 µg/mL
MPC (Pseudomonas aeruginosa [25]): 8 µg/mL
MPC (Escherichia coli [26]): 0.125 µg/mL
MPC (Escherichia coli [27]): 0.06 µg/mL
MPC (Acinetobacter baumannii [28]): 2 µg/mL
MIC (Klebsiella pneumoniae [44]): 0.06 µg/mL (≈ 0.156 µM)
MPC (Klebsiella pneumoniae [29]): >64 µg/mL
MIC (Klebsiella pneumoniae [45]): 4 µg/mL (≈ 10.4 µM)
